Measurements taken from ChEMBL document CHEMBL3797028, “Novel S1P1 receptor agonists - Part 4: Alkylaminomethyl substituted aryl head groups” (Eur J Med Chem, 2016).

Experiments:
[1] = Plasma concentration in Wistar rat at 3 mg/kg administered as single dose through oral gavage after 24 hrs by LC-MS/MS analysis; assay type: ADME, organism-based
Method in brief: (§1)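 Single oral gavage dose to male Wistar rats in DMSO/7.5% succinylated gelatine (final 5% DMSO). Blood was drawn into EDTA at the lymphocyte-count timepoints. Plasma was prepared at 3000 g for 10 min at 4 °C and analysed by LC-MS/MS after protein precipitation.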

[2] = Ratio of total drug level in brain to plasma in Wistar rat at 10 mg/kg administered as single dose through oral gavage after 24 hrs; assay type: ADME, organism-based; conditions: read-out: BPR
Method in brief: (§2)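 Male Wistar rats (n = 2 per timepoint) were dosed orally at 10 mg/kg. At 2, 6 and 24 h they were anaesthetised with 5% isoflurane and sacrificed, and blood was taken for plasma. The brain was perfused via the carotid with 10 mL 0.9% NaCl, removed, and homogenised in an equal volume of ice-cold 0.1 M Na-phosphate pH 7.4. Samples were assayed by LC-MS/MS against blank-brain calibration. Brain/plasma ratio was calculated from these values, reported as the mean of 2.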

[3] = target: Sphingosine 1-phosphate receptor 1 (Homo sapiens, UniProt P21453); experiment: Agonist activity at human recombinant S1PR1 expressed in CHO cell membranes assessed as [35S]GTPgammaS binding preincubated for 30 mins followed by [35S]GTPgammaS addition measured after 1 hr by topcount analysis
Sphingosine 1-phosphate receptor 1, sequence (P21453 whole entry): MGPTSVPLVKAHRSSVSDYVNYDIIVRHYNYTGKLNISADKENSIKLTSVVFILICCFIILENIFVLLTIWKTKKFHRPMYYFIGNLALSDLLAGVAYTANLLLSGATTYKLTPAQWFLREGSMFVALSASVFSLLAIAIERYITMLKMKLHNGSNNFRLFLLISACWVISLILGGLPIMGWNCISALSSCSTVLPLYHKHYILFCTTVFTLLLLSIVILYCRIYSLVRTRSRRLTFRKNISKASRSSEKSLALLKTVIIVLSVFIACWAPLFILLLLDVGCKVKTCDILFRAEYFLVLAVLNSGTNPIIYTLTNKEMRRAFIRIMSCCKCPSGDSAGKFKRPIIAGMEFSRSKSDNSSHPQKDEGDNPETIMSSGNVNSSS

[4] = Plasma concentration in Wistar rat at 1 mg/kg administered as single dose through oral gavage after 3 hrs by LC-MS/MS analysis; assay type: ADME, organism-based; method in brief: as §1
[5] = Selectivity ratio of EC50 for human recombinant S1PR3 expressed in CHO cell membranes to EC50 for human recombinant S1PR1 expressed in CHO cell membranes; assay type: cell-based
Method in brief: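 Compound and membranes are pre-incubated 30 min at rt, then incubated 1 h at rt, filtered and counted. EC50 is the concentration giving 50% of S1P-defined specific binding, as the geometric mean of ≥3 independent duplicate runs. Ratio = EC50 S1PR3/EC50 S1PR1.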

[6] = Total brain concentration in Wistar rat at 10 mg/kg administered as single dose through oral gavage after 6 hrs by LC-MS/MS analysis; assay type: ADME, organism-based; conditions: read-out: Drug uptake; method in brief: as §2
Rattus norvegicus [7] = experiment: Change in circulating lymphocyte count in Wistar rat at 1 mg/kg administered as single dose through oral gavage after 3 hrs relative to control; assay type: functional
Method in brief: (§3)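 Male Wistar rats (RccHan:WIST; n = 6) were given a single oral gavage dose of compound in DMSO plus 7.5% succinylated gelatine (final 5% DMSO). Blood lymphocytes were counted just before dosing and at later timepoints. Percent change was calculated per animal relative to the pre-dose value and compared with a vehicle-treated group, reported as the mean. A ±15% change was treated as baseline, and a reduction of about 60% or more as maximal.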

[8] = Total brain concentration in Wistar rat at 10 mg/kg administered as single dose through oral gavage after 2 hrs by LC-MS/MS analysis; assay type: ADME, organism-based; conditions: read-out: Drug uptake; method in brief: as §2
[9] = Plasma concentration in Wistar rat at 3 mg/kg administered as single dose through oral gavage after 3 hrs by LC-MS/MS analysis; assay type: ADME, organism-based; method in brief: as §1
[10] = target: Sphingosine 1-phosphate receptor 2 (Homo sapiens, UniProt O95136); experiment: Agonist activity at S1PR2 (unknown origin)
Sphingosine 1-phosphate receptor 2, sequence (O95136 whole entry): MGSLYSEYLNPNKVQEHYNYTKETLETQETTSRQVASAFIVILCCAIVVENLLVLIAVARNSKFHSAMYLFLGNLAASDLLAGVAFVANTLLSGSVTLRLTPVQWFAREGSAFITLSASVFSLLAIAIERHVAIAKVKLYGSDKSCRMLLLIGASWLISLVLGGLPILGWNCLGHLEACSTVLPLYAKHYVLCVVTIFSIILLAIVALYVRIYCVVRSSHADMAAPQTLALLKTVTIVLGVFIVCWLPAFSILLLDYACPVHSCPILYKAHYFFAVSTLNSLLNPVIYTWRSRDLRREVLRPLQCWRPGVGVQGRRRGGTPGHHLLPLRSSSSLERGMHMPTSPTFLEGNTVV

[11] = Fraction unbound in Wistar rat plasma incubated for 6 hrs by LC-MS/MS based equilibrium dialysis method; assay type: ADME, cell-free
Method in brief: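 Rapid equilibrium dialysis was run on a shaker for 6 h at 37 °C. The donor side held rat plasma (pH 7.2–7.6) or 1 mg/mL rat liver microsomes in phosphate buffer pH 7.4. The receiver side held phosphate buffer pH 7.4. Both sides were measured by LC-MS/MS to give free fraction and recovery.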

Rattus norvegicus [12] = organism: Rattus norvegicus; experiment: Intrinsic clearance in rat liver microsomes scaled to body weight; conditions: in vitro
[13] = Total brain concentration in Wistar rat at 10 mg/kg administered as single dose through oral gavage after 24 hrs by LC-MS/MS analysis; assay type: ADME, organism-based; conditions: read-out: Drug uptake; method in brief: as §2
Rattus norvegicus [14] = experiment: Change in circulating lymphocyte count in Wistar rat at 10 mg/kg administered as single dose through oral gavage after 96 hrs relative to control; assay type: functional; method in brief: as §3
Rattus norvegicus [15] = experiment: Change in circulating lymphocyte count in Wistar rat at 3 mg/kg administered as single dose through oral gavage after 6 hrs relative to control; assay type: functional; method in brief: as §3
Liver microsome = experiment: Unbound fraction corrected apparent intrinsic clearance in Wistar rat liver microsomes at 1 uM after 2.5 to 15 mins by LC-MS/MS analysis in presence of NADPH; assay type: ADME
Method in brief: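 Apparent CLint was measured by microsomal substrate depletion: 1 uM start, 0.5 mg/mL rat liver microsomes, pH 7.4, 37 °C, NADPH-regenerating system, sampling 0–15 min, LC-MS/MS. It was then divided by the unbound microsomal fraction, which was determined by rapid equilibrium dialysis of 1 mg/mL microsomes for 6 h at 37 °C.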

Rattus norvegicus [16] = experiment: Change in circulating lymphocyte count in Wistar rat at 10 mg/kg administered as single dose through oral gavage after 3 hrs relative to control; assay type: functional; method in brief: as §3
[17] = Ratio of total drug level in brain to plasma in Wistar rat at 10 mg/kg administered as single dose through oral gavage after 6 hrs; assay type: ADME, organism-based; conditions: read-out: BPR; method in brief: as §2
[18] = Ratio of total drug level in brain to plasma in Wistar rat at 10 mg/kg administered as single dose through oral gavage after 2 hrs; assay type: ADME, organism-based; conditions: read-out: BPR; method in brief: as §2
[19] = Plasma concentration in Wistar rat at 3 mg/kg administered as single dose through oral gavage after 6 hrs by LC-MS/MS analysis; assay type: ADME, organism-based; method in brief: as §1
Rattus norvegicus [20] = experiment: Change in circulating lymphocyte count in Wistar rat at 1 mg/kg administered as single dose through oral gavage after 6 hrs relative to control; assay type: functional; method in brief: as §3
Plasma = experiment: Plasma concentration in Wistar rat at 3 mg/kg administered as single dose through oral gavage after 72 hrs by LC-MS/MS analysis; assay type: ADME, organism-based; conditions: in vivo, BLD = below limit of detection; method in brief: as §1
[21] = Plasma concentration in Wistar rat at 10 mg/kg administered as single dose through oral gavage after 6 hrs by LC-MS/MS analysis; assay type: ADME, organism-based; method in brief: as §1

concentration at 24 h [1]: 25 ng/mL | Kp at 24 h [2]: 11.5 | EC50 [3]: 0.5 nM | concentration at 3 h [4]: 67 ng/mL | concentration at 6 h [6]: 1030 ng/g | concentration at 2 h [8]: 522 ng/g | concentration at 3 h [9]: 210 ng/mL | EC50 [10]: > 1000 nM | fraction unbound at 6 h [11]: < 0.001 | concentration at 24 h [13]: 776 ng/g | CL free (Liver microsome): 14000 µL/min/mg | Kp at 6 h [17]: 1.69 | Kp at 2 h [18]: 0.64 | concentration at 6 h [19]: 170 ng/mL | Cp (Plasma): BLD | concentration at 6 h [21]: 540 ng/mL
Structure (SMILES): CCc1cc(-c2noc(-c3cc(C)c(CN(C)CC(C)C)s3)n2)cc(C)c1OC[C@@H](O)CNC(=O)CO
Ratio EC50 [5]: 290 | Activity (Rattus norvegicus [7]): -33% | CL (Rattus norvegicus [12]): 1512 L/h/kg | Activity (Rattus norvegicus [14]): 4% | Activity (Rattus norvegicus [15]): -70% | Activity (Rattus norvegicus [16]): -69% | Activity (Rattus norvegicus [20]): -46%
